Assay results taken from ChEMBL document CHEMBL1125559, “Analogues of platelet activating factor. 7. Bis-aryl amide and bis-aryl urea receptor antagonists of PAF” (J Med Chem, 1992).

How the values were obtained:
[1] = system: Mus musculus; experiment: Compound was evaluated for PAF-induced lethality in mouse (intraperitoneally at a dose of 1.0 mg/kg in saline 0.5 hr before lethal intravenous PAF challenge 75-150 mg/kg); type: ADME, organism-based; design: dose 1 mg/kg, route intraperitoneal; conditions: in vivo
Procedure, shortened: (§1)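 Female Swiss-Webster mice (20-25 g) received test compound ip in saline (10 mL/Kg); controls got saline alone. The PAF dose was chosen daily from small pilot groups. Survival was scored at 1.5 h and recorded as dead/total.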

[2] = organism: Oryctolagus cuniculus; experiment: Concentration required to inhibit PAF (5*10e-8 M) induced platelet aggregation in rabbit platelet rich plasma(PRP) by 50%; type: functional, organism-based
Procedure, shortened: (§2)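 Rabbit PRP came from blood spun at 800 rpm for 15 min at room temperature, with platelet counts of 350 000–550 000/µL. PRP was equilibrated 1–2 min at 37 °C in an aggregometer. It was preincubated 5 min with test compound (final 10^-8 to 10^-5 M; methanol stock diluted in saline) or saline, then challenged with L-C16-PAF. IC50 was taken from concentration–response curves of aggregation magnitude and averaged over separate determinations.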

[3] = system: Mus musculus; experiment: Compound was evaluated for PAF-induced lethality in mouse (intraperitoneally at a dose of 1.0 mg/kg in saline 0.5 hr before lethal intravenous PAF challenge 75-150 mg/kg); 8/13; type: ADME, organism-based; design: dose 1 mg/kg, route intravenous; conditions: in vivo; procedure, shortened: as §1
[4] = system: Mus musculus; experiment: Compound was evaluated for PAF-induced lethality in mouse (intraperitoneally at a dose of 1.0 mg/kg in saline 0.5 hr before lethal intravenous PAF challenge 75-150 mg/kg); 8/12; type: ADME, organism-based; design: dose 1 mg/kg, route intravenous; conditions: in vivo; procedure, shortened: as §1
[5] = system: Mus musculus; experiment: Compound was evaluated for PAF-induced lethality in mouse (intraperitoneally at a dose of 1.0 mg/kg in saline 0.5 hr before lethal intravenous PAF challenge 75-150 mg/kg); 2/10; type: ADME, organism-based; design: dose 1 mg/kg; conditions: in vivo; procedure, shortened: as §1
[6] = system: Mus musculus; experiment: Compound was evaluated for PAF-induced lethality in mouse (intraperitoneally at a dose of 1.0 mg/kg in saline 0.5 hr before lethal intravenous PAF challenge 75-150 mg/kg); 4/12; type: ADME, organism-based; design: dose 1 mg/kg; conditions: in vivo; procedure, shortened: as §1
[7] = system: Mus musculus; experiment: Compound was evaluated for PAF-induced lethality in mouse (intraperitoneally at a dose of 1.0 mg/kg in saline 0.5 hr before lethal intravenous PAF challenge 75-150 mg/kg); 12/39; type: ADME, organism-based; design: dose 1 mg/kg; conditions: in vivo; procedure, shortened: as §1
[8] = system: Mus musculus; experiment: Compound was evaluated for PAF-induced lethality in mouse (intraperitoneally at a dose of 1.0 mg/kg in saline 0.5 hr before lethal intravenous PAF challenge 75-150 mg/kg); 5/12; type: ADME, organism-based; design: dose 1 mg/kg, route intravenous; conditions: in vivo; procedure, shortened: as §1
[9] = system: Mus musculus; experiment: Compound was evaluated for PAF-induced lethality in mouse (intraperitoneally at a dose of 1.0 mg/kg in saline 0.5 hr before lethal intravenous PAF challenge 75-150 mg/kg); 11/15; type: ADME, organism-based; design: dose 1 mg/kg; conditions: in vivo; procedure, shortened: as §1
[10] = system: Mus musculus; experiment: Compound was evaluated number of mouse dead out of total (intraperitoneally at a dose of 1.0 mg/kg in saline 0.5 hr before lethal intravenous PAF challenge 75-150 mg/kg)''; 6/12; type: ADME, organism-based; design: dose 1 mg/kg, route intravenous; conditions: in vivo; procedure, shortened: as §1
[11] = organism: Oryctolagus cuniculus; experiment: Concentration required to inhibit PAF (5*10e-8 M) induced platelet aggregation in rabbit platelet rich plasma(PRP) by 50% at 10 uM; type: functional
[12] = organism: Oryctolagus cuniculus; experiment: Concentration required to inhibit PAF (5*10e-7 M) induced platelet aggregation in rabbit platelet rich plasma(PRP) by 50%; type: functional, organism-based; procedure, shortened: as §2
[13] = system: Mus musculus; experiment: Compound was evaluated for PAF-induced lethality in mouse (intraperitoneally at a dose of 1.0 mg/kg in saline 0.5 h before lethal intravenous PAF challenge 75-150 mg/kg); 12/14; type: ADME, organism-based; design: dose 1 mg/kg; conditions: in vivo; procedure, shortened: as §1

Compound | Lethality [1] | IC50 [2] | also measured
CCCCCCCCCCCCCCOc1ccc(CN(C(=O)NC)c2cccc(C[n+]3csc(C)c3)c2)cc1.[Br-] | 62% | 0.53 µM | Dead/total [3]: 8
CCCCCCCCCCCCCCCCOc1ccc(CC(=O)Nc2cccc(C[n+]3csc(C)c3)c2)cc1 | – | 5.3 µM | –
CCCCCCCCCCCCCCOc1ccc(CC(=O)Nc2ccc(C[n+]3csc(C)c3)cc2)cc1.[Br-] | 80% | 0.6 µM | Dead/total [4]: 8
CCCCCCCCCCCCCCOc1cccc(OP(=O)([O-])Oc2cccc(C[n+]3csc(C)c3)c2)c1C(=O)OC | 15% | – | –
COc1cc([C@H]2CC[C@H](c3cc(OC)c(OC)c(OC)c3)O2)cc(OC)c1OC | – | 1.6 µM | –
CCCCCCCCCCCCCCOc1cc(CN(C(C)=O)c2cccc(C[n+]3csc(C)c3)c2)cc(OC)c1 | – | 0.96 µM | –
CCCCCCCCCCCCCCOc1c(C)cccc1CN(C(C)=O)c1cccc(C[n+]2csc(C)c2)c1.[Br-] | 20% | 3.2 µM | Dead/total [5]: 2
CCCCCCCCCCCCCCOc1c(C)cc(CN(C(C)=O)c2cccc(C[n+]3csc(C)c3)c2)cc1C | – | 0.71 µM | –
CCCCCCCCCCCCCCOc1cc(CN(C(C)=O)c2cccc(C[n+]3csc(C)c3)c2)ccc1OC.[Br-] | 27% | 0.37 µM | Dead/total [6]: 4
CCCCCCCCCCCCCCOc1ccc(CNC(=O)c2ccc(C[n+]3csc(C)c3)cc2)cc1.[Br-] | 31% | 2.9 µM | Dead/total [7]: 12
CCCCCCCCCCCCCCCCOc1ccc(OCC(=O)Nc2cccc(C[n+]3csc(C)c3)c2)cc1 | – | 5 µM | –
CCCCCCCCCCCCCCOc1ccc(N(Cc2cccc(C[n+]3csc(C)c3)c2)C(C)=O)cc1 | – | 1 µM | –
CCCCCCCCCCCCCCOc1ccc(CNc2cccc(C[n+]3csc(C)c3)c2)cc1.[Br-] | 42% | 7.1 µM | Dead/total [8]: 5
CCCCCCCCCCCCCCOc1cccc(CN(C(C)=O)c2cccc(C[n+]3csc(C)c3)c2)c1 | – | 0.74 µM | –
CCCCCCCCCCCCCCOc1ccc(CNC(=O)c2cccc(C[n+]3csc(C)c3)c2)cc1OC | – | 0.96 µM | –
CCCCCCCCCCCCCCOc1cc(OC)ccc1CN(C(C)=O)c1cccc(C[n+]2csc(C)c2)c1.[Br-] | 73% | 1.4 µM | Dead/total [9]: 11
CCCCCCCCCCCCCCOc1ccc(CN(C(C)=O)c2cccc(C[n+]3csc(C)c3)c2)cc1OC | – | 0.32 µM | –
CCCCCCCCCCCCCCOc1cccc(C(=O)Nc2cccc(C[n+]3csc(C)c3)c2)c1 | – | 4.2 µM | –
CCCCCCCCCCCCCCOc1ccc(CC(=O)Nc2cccc(C[n+]3csc(C)c3)c2)cc1.[Br-] | 50% | 0.31 µM | Dead/total [10]: 6
CCCCCCCCCCCCCCOc1cc(CNC(=O)c2cccc(C[n+]3csc(C)c3)c2)cc(OC)c1.[Br-] | – | – | Inhibition [11]: 43%
CCCCCCCCCCCCCCOc1ccc(CCN(C(C)=O)c2cccc(C[n+]3csc(C)c3)c2)cc1 | – | – | IC50 [12]: 4.3 µM
CCCCCCCCCCCCCCOc1cc(CN(C(C)=O)c2cccc(C[n+]3csc(C)c3)c2)ccc1C.[Br-] | 86% | 6.7 µM | Dead/total [13]: 12
Cc1nnc2n1-c1sc(CCC(=O)N3CCOCC3)cc1C(c1ccccc1Cl)=NC2 [APAFANT] | – | 0.34 µM | –
